Test results: ChEMBL document CHEMBL1126023, “Synthesis, antinociceptive activity, and opioid receptor profiles of substituted trans-3-(decahydro- and octahydro-4a-isoquinolinyl)phenols” (J Med Chem, 1992)

Assays:
[1] = (§1) In vitro inhibitory activity against opioid receptor in Guinea pig ileum; type: functional, tissue-based
Mus musculus = assay: Effective dose for the inhibition of acetylcholine induced mouse abdominal contriction was determined in vivo; type: functional; details: Abdomen
In short: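 Mouse abdominal constriction induced by acetylcholine. Compounds given sc in saline vehicle. ED50 reported in mg/kg sc, with 95% confidence limits, or both values where only two determinations were made.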

[2] = target: Opioid receptors; mu/kappa/delta; assay: as §1; type: tissue-based, Cavia porcellus
[3] = target: Mu-type opioid receptor (Cavia porcellus) (UniProt P97266); assay: Dose ratio IC50 after beta-FNA (10e-6 M) 30 min pretreatment on guinea pig ileum and IC50 before beta-FNA treatment against opioid receptor mu in guinea pig ileum; type: tissue-based
Sequence of Mu-type opioid receptor (Cavia porcellus) (P97266 whole entry): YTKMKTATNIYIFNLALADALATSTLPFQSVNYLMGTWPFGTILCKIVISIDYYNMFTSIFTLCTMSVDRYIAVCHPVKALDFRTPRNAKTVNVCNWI

Oryctolagus cuniculus [4] = species on record: Oryctolagus cuniculus; assay: In vitro antagonist affinity constant was measured on rabbit vas deferens; type: functional
Oryctolagus cuniculus [5] = species on record: Oryctolagus cuniculus; assay: In vitro antagonist affinity constant was measured on rabbit vas deferens AT 10e-6 M concentration; type: functional

SMILES	IC50 [1]	ED50 (Mus musculus)	IC50 [2]	Dose ratio [3]	pKB (Oryctolagus cuniculus [4])	IC50 (Oryctolagus cuniculus [4])	inhibition at 1 µM (Oryctolagus cuniculus [5])
CC[C@@]12CCN(CC3CC3)C(C(=O)c3ccc(O)cc31)[C@@H]2C [ETHYLKETOCYCLAZOCINE]	0.0005 µM	0.08 mg/kg					
C=CCN1CCC2(c3cccc(O)c3)CC(=C)CC[C@H]2C1 (some centres not stated)		0.55 mg/kg	0.14 µM	3.3	5.5		
Oc1cccc(C23C=C[C@H](O)C[C@H]2CN(CC2CC2)CC3)c1 (some centres not stated)		> 10 mg/kg			5.6		
O=C1CCC2(c3cccc(O)c3)CCN(CC3CCC3)C[C@@H]2C1 (some centres not stated)		> 10 mg/kg					
O=C1CCC2(c3cccc(O)c3)CCN(CC3CC3)C[C@@H]2C1 (some centres not stated)		> 10 mg/kg					
C=C1CCC2(c3cccc(O)c3)CCN(CC3CCC3)C[C@@H]2C1 (some centres not stated)		1.06 mg/kg			5.3		
C=C1CCC2(c3cccc(O)c3)CCN(CC3CC3)C[C@@H]2C1 (some centres not stated)		1.3 mg/kg			5.8		
C=C1C[C@@H](C)[C@H]2CN(CC3CC3)CCC2(c2cccc(O)c2)C1 (some centres not stated)		0.05 mg/kg				28 µM	
C=C1CC[C@H]2CN(CC3CC3)CCC2(c2cccc(O)c2)C1 (some centres not stated)		0.17 mg/kg	0.015 µM	1.7	6.3		
CN1CCC2(c3cccc(O)c3)CC=CC[C@H]2C1 (some centres not stated)		0.5 mg/kg	0.13 µM	> 30	5.4		
Oc1cccc(C23CC=CC[C@H]2CN(CC2CC2)CC3)c1 (some centres not stated)		0.53 mg/kg	0.09 µM	2.3			
Oc1cccc(C23CCCC[C@H]2CN(CC2CC2)CC3)c1 (some centres not stated)		1.09 mg/kg	0.15 µM	2.8			24%
C=C1C[C@H](C)[C@H]2CN(CC3CC3)CCC2(c2cccc(O)c2)C1 (some centres not stated)		3.3 mg/kg			4.8		
Oc1cccc(C23CC[C@H](O)C[C@H]2CN(CC2CC2)CC3)c1 (some centres not stated)		> 10 mg/kg					
O=C1CC[C@H]2CN(CC3CC3)CCC2(c2cccc(O)c2)C1 (some centres not stated)		1.6 mg/kg	0.12 µM	1.4	6.1		
C=C1CC[C@H]2CN(CC3CCC3)CCC2(c2cccc(O)c2)C1 (some centres not stated)		0.23 mg/kg			5.3		
C=CCN1CCC2(c3cccc(O)c3)CC=CC[C@H]2C1 (some centres not stated)		1.91 mg/kg			5.6		
CN1CC[C@]23c4c5ccc(O)c4O[C@H]2[C@@H](O)C=C[C@H]3[C@H]1C5 [MORPHINE]		0.47 mg/kg					
Oc1cccc(C23CC=CC[C@H]2CN(CC2CCC2)CC3)c1 (some centres not stated)		0.39 mg/kg	0.06 µM	14.7	5.7		
C=C1CC[C@H]2CN(C)CCC2(c2cccc(O)c2)C1 (some centres not stated)		0.18 mg/kg	0.06 µM	22	5.9		
Oc1cccc(C23CC[C@H](O)C[C@H]2CN(CC2CCC2)CC3)c1 (some centres not stated)		> 10 mg/kg					
